The results in this text go back to ChEMBL document CHEMBL2062450, “New cytosine derivatives as inhibitors of DNA methylation” (Eur J Med Chem, 2012).

Active and inactive are the calls of the source. The rule behind the calls is not given here.

Experiment [1] concerns the target T1, Orphan methyltransferase M.SssI (Spiroplasma monobiae, UniProt P15840). Nature of the experiment: Competitive inhibition of Spiroplasma sp. MQ1 SssI methyltransferase using pUC18 as substrate measured for 10 mins by Dixon plot analysis. A digest of the protocol:
(§1)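 M.SssI reaction in 10 mM Tris-HCl pH 7.9 with 50 mM NaCl, 10 mM DTT, 2 mM [3H]CH3-SAM, 1 U enzyme and pUC18 plasmid (0.1, 0.5 or 1 µg). Run at 37 °C for 1, 3, 5 and 10 min with inhibitor present to get initial rates V0 (nM/min). Ki taken from Dixon plot. Reactions repeated twice.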

The target of experiment [2] is T2, DNA (cytosine-5)-methyltransferase 1 (Homo sapiens, UniProt P26358). Nature of the experiment: Inhibition of DNMT1 in human HeLa cell nuclear extract assessed as methylated substrate level at 100 uM by ELISA. For orientation: ELISA stands for enzyme-linked immunosorbent assay.
T2 sequence (P26358 whole entry): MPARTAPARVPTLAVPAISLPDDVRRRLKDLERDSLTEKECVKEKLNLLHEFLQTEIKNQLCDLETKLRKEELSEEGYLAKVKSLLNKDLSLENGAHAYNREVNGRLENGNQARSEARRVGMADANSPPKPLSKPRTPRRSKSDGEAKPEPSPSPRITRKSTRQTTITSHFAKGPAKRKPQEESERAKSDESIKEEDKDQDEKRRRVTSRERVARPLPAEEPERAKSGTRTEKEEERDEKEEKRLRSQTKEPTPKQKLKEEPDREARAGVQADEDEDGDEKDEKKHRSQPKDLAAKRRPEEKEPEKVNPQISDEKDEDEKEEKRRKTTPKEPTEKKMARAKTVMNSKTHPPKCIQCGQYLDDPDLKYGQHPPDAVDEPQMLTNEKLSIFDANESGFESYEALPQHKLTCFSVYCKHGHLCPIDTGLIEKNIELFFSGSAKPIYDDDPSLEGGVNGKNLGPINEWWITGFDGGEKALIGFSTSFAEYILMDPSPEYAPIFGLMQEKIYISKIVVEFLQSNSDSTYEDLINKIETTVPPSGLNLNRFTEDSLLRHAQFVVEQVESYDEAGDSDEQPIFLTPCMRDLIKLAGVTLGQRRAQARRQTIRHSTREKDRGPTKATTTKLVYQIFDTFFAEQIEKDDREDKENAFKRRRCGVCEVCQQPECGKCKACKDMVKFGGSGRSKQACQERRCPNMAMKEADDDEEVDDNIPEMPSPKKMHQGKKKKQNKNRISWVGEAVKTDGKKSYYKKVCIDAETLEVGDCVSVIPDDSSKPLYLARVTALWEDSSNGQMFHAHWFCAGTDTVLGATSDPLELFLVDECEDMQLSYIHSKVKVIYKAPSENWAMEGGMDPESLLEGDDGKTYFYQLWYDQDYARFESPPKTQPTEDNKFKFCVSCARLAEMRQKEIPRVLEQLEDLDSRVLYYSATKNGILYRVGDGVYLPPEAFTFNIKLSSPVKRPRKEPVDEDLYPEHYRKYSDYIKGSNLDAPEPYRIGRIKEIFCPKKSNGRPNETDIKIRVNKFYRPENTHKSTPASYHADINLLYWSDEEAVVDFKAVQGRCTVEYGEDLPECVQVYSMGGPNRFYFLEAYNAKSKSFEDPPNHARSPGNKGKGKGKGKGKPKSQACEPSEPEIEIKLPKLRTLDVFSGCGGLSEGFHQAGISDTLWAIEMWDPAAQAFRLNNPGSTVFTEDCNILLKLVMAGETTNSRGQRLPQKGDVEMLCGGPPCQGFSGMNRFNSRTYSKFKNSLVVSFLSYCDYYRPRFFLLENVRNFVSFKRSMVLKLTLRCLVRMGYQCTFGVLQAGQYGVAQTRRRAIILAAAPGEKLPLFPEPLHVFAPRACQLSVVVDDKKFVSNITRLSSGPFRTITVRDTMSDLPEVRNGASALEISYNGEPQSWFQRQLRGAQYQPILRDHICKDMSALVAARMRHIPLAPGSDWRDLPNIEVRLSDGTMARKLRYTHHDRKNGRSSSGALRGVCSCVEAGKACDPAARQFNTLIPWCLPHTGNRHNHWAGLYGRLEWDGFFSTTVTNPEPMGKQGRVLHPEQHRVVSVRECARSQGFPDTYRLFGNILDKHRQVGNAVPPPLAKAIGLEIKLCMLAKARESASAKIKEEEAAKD
Experiment [3] has as its system HeLa. In words: Inhibition of DNA methylation in human HeLa cells assessed as reduction of 5-methylcytosine level using [gamma-32P]ATP after 72 hrs. The format is functional, cell-based. The gist of the method: (§2)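 HeLa (RPMI-1640) and HEK293 (DMEM) cells, medium with 10% FBS, antibiotics and vitamin mix. Seeded at 1.25 × 10⁵ per well and exposed 72 h at 37 °C, 5% CO2 to 1, 10 or 100 µM. DNA digested with micrococcal nuclease and spleen phosphodiesterase, then 5'-labelled with [γ-32P]ATP and T4 polynucleotide kinase. 3'-phosphate removed with nuclease P1. Nucleotides resolved by 2D cellulose TLC. Methylation given as m5C/(m5C+dC+dT) × 100.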

The subject of experiment [4] is HEK293. In words: Inhibition of DNA methylation in human HEK293 cells assessed as reduction of 5-methylcytosine level using [gamma-32P]ATP after 72 hrs. It counts as cell-based. Conditions: HEK293, 72 h. The gist of the method:
as §2

Experiment [5] deals with T2, DNA (cytosine-5)-methyltransferase 1. In words: Inhibition of DNMT1 in human HeLa cells assessed as 2'-deoxyadenosine phosphate level by two-dimensional thin layer chromatography analysis. The format is cell-based. Conditions: in the assay text read “5-methylcytosine level” for “2'-deoxyadenosine phosphate level”. A digest of the protocol:
as §2

The target is the same in experiment [6]. Nature of the experiment: Inhibition of DNMT1 in human HeLa cells assessed as 5-methyl-2'-deoxycytosine phosphate level by two-dimensional thin layer chromatography analysis. The format is cell-based. A digest of the protocol: as §2
Experiment [7] has the same target. In words: Inhibition of DNMT1 in human HeLa cells assessed as 2'-deoxycytosine phosphate level by two-dimensional thin layer chromatography analysis. The format is cell-based. A digest of the protocol: as §2
Experiment [8] shares this target. In words: Inhibition of DNMT1 in human HeLa cells assessed as 2'-deoxytymidine phosphate level by two-dimensional thin layer chromatography analysis. The format is cell-based. A digest of the protocol: as §2
The target is the same in experiment [9]. Nature of the experiment: Inhibition of DNMT1 in human HeLa cells assessed as 2'-deoxyguanosine phosphate level by two-dimensional thin layer chromatography analysis. The format is cell-based. A digest of the protocol: as §2
Experiment [10] has as its target T1, Orphan methyltransferase M.SssI. In words: Uncompetitive inhibition of Spiroplasma sp. MQ1 SssI methyltransferase using pUC18 as substrate measured for 10 mins by Cornish-Bowden's plot analysis. The arrangement: […]. A digest of the protocol: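 M.SssI reaction in 10 mM Tris-HCl pH 7.9 with 50 mM NaCl, 10 mM DTT, 2 mM [3H]CH3-SAM, 1 U enzyme and pUC18 (0.1, 0.5 or 1 µg). Run at 37 °C for 1–10 min to get V0. Ki' obtained by Cornish-Bowden method, plotting S/V against inhibitor concentration. Duplicates.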

The target of experiment [11] is T2, DNA (cytosine-5)-methyltransferase 1. In words: Inhibition of DNMT1 in human HeLa cell nuclear extract assessed as methylated substrate level at 10 uM by ELISA. The gist of the method:
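HeLa nuclear extract (cells grown to 80% confluency; protein by Bradford) with hemimethylated DNA substrate, incubated 1 h with or without inhibitor. Methylated product detected by ELISA with anti-5-methylcytosine antibody, colorimetric read-out at 450 nm. Each experiment repeated twice.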

In experiment [12] the target is T1, Orphan methyltransferase M.SssI. Nature of the experiment: Inhibition of Spiroplasma sp. MQ1 SssI methyltransferase-mediated DNA cytosine methylation using pUC18 as substrate and [3H]CH3-SAM measured up to 10 mins. A digest of the protocol: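 Tritium-incorporation assay with SssI methyltransferase, pUC18 plasmid (0.1–1 µg) and 2 mM [3H]CH3-SAM. Buffer is 10 mM Tris-HCl pH 7.9, 50 mM NaCl, 10 mM DTT. Sampled at 1, 3, 5 and 10 min at 37 °C to give initial velocity V0. Reactions done twice.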

Experiment [13] has as its target T2, DNA (cytosine-5)-methyltransferase 1. In words: Inhibition of DNMT1 in human HeLa cell nuclear extract assessed as methylated substrate level by ELISA.
Experiment [14] concerns the target T1, Orphan methyltransferase M.SssI. Nature of the experiment: Non-competitive inhibition of Spiroplasma sp. MQ1 SssI methyltransferase using pUC18 as substrate measured for 10 mins by Dixon plot analysis. A digest of the protocol: as §1

T1 sequence (P15840 whole entry): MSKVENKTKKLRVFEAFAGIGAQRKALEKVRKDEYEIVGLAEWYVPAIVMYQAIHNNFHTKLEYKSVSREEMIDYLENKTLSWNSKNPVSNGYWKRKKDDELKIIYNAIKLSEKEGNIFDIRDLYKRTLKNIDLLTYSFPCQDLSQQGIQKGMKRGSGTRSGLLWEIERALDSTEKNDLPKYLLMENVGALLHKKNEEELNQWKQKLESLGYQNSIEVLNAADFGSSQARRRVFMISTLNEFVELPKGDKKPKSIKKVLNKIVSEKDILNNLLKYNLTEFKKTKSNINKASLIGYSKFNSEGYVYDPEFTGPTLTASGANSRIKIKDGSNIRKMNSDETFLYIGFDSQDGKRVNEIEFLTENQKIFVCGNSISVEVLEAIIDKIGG

A word on the Ki: it is a dissociation constant, usually derived from enzyme kinetics or from competition with a known ligand. Low readings indicate tighter binding, high ones weaker binding. In the case of `O=c1ncc(CS(=O)(=O)O)c(NCc2ccco2)[nH]1`, the inhibitory constant (Ki) in [1] was 112 µM.

`CC(=O)OCc1c[nH]c(=O)nc1NCc1ccccc1` gave a Ki in [1] of 23 µM. Compared with the last compound, the Ki is about 4.9-fold lower.

`CCCCNCc1c[nH]c(=O)nc1NCc1ccco1` gave a Ki in experiment [1] of 960 µM.

The compound `O=c1nc(NCc2ccccc2)c(CO)c[nH]1` came in with an inhibition constant Ki in [1] of 135 µM. This Ki is about 7.1-fold lower than that of the compound before.

What is called inhibition is the change of the read-out against control, counted positive when it falls. Consider `O=C(O)[C@H](Cc1c[nH]c2ccccc12)N1C(=O)c2ccccc2C1=O`, for which the affinity in experiment [1], expressed as Ki, was 0.23 µM. The inhibition in experiment [2] was found to be 11%.

One may read the IC50 as the concentration that gives 50% inhibition. The compound `O=c1nc(NCc2ccccc2)cc[nH]1` had a Ki in [1] of 10 µM. Besides, the IC50 in [3] was 31 µM; in experiment [4], greater than 100 µM. For the same compound, the inhibition result in [5], in [6], in experiment [7], in [8] and in experiment [9] was “Active” each time.

Take `CCCCNc1ccnc(=O)[nH]1`: the affinity in experiment [10] corresponds to a Ki of 1000 µM. This counts as millimolar.

With `CCC/C=N/c1cc[nH]c(=O)n1`, in experiment [10], the Ki turned out to be 800 µM.

As to `O=C(O[C@@H]1Cc2c(O)cc(O)cc2O[C@@H]1c1cc(O)c(O)c(O)c1)c1cc(O)c(O)c(O)c1` [EPIGALOCATECHIN GALLATE], the Ki in [1] was 0.028 µM. Besides, in [11], the inhibition was determined as 42%.

In the case of `O=c1ncc(CS(=O)(=O)O)c(NCc2ccccc2)[nH]1`, the Ki in [1] was 33 µM.

In [1], `Nc1nc[nH]c(=O)n1` registered a Ki of 5500 µM. This Ki is about 170-fold higher than that of the compound before.

`Cc1ccc(S(=O)(=O)Nc2cc[nH]c(=O)n2)cc1` yielded a Ki in experiment [1] of 550 µM.

On to `O=c1nc(NCc2ccco2)ccn1[C@H]1C[C@H](O)[C@@H](CO)O1`, for which, in experiment [1], the Ki came out at 170 µM.

As to `O=Cc1cnc(=O)[nH]c1NCc1ccccc1`, the affinity in [1] corresponds to a Ki of 35 µM.

On to `CCNc1cc[nH]c(=O)n1`, for which affinity in [10] was put at a Ki of 6000 µM.

As for `Cc1c[nH]c(=O)nc1NCc1ccco1`, affinity in experiment [1] was put at a Ki of 15 µM. Besides, the IC50 in experiment [3] is 88 µM; in [4], greater than 100 µM.

In turn, `Cc1c[nH]c(=O)nc1NCc1ccccc1` displayed a Ki in [1] of 3.6 µM.

In experiment [1], `Cc1ccc(CNc2cc[nH]c(=O)n2)cc1` displayed a Ki of 26 µM.

Compound `CC/C=N/c1cc[nH]c(=O)n1` showed a Ki in [10] of 3400 µM.

Turning to `O=c1nc(NCc2ccco2)c(CO)c[nH]1`, the affinity in experiment [1], expressed as Ki, was 440 µM.

Compound `Cc1cn([C@H]2C[C@H](O)[C@@H](CO)O2)c(=O)nc1NCc1ccco1` gave a Ki in experiment [1] of 250 µM. This Ki lies about 1.8-fold lower than the previous one.

`O=C1N=C(NCc2ccco2)NCN1`: the IC50 in experiment [12] was determined as 2.73 µM; in experiment [13], 22 µM; in experiment [3] it was 26 µM; in [4], 75 µM. Further, the affinity in [1] corresponds to a Ki of 0.7 µM. Moreover, the inhibition entry in experiment [13] was “Dose-dependent effect”; in experiment [11], 55%. Also, the inhibition result in [5], in [6], in experiment [7], in [8] and in experiment [9] was “Active” in each case.

In experiment [14], `O=c1nc(NCc2ccccc2[N+](=O)[O-])cc[nH]1` had a Ki of 6400 µM.

In the case of `CC(=O)OCc1c[nH]c(=O)nc1NCc1ccco1`, in experiment [1], the Ki came to 50 µM.

In [1], `O=c1nc(NCc2cccnc2)cc[nH]1` had a Ki of 400 µM.

`O=C1N=C(NCc2ccccc2)NCN1` showed a Ki in experiment [1] of 20 µM. Against the preceding compound, the Ki is about 20-fold lower.

As for `C/C=N/c1cc[nH]c(=O)n1`, the Ki in experiment [10] worked out at 5600 µM. This counts as millimolar.

The compound `O=Cc1c[nH]c(=O)nc1NCc1ccco1` registered a Ki in experiment [1] of 83 µM. This lies in the double-digit micromolar range.

Take `O=c1nc(NCc2ccc(CO)o2)cc[nH]1`: in experiment [1], affinity was put at a Ki of 700 µM.

For the compound `O=c1nc(NCc2ccco2)cc[nH]1`, the Ki in experiment [1] was 70 µM.
